Measured values published in ChEMBL document CHEMBL1122092, “Synthesis of some potential antihypertensive phthalazinyl- and quinoxalinylguanidines” (J Med Chem, 1982).

How the values were obtained:
[1] = tested on: Rattus norvegicus; test: Percent change of mean arterial blood pressure in conscious DOCA Hypertensive rat at 2 hour, after administration of dose 10 mL (mg/kg po); type: functional
Procedure, shortened: (§1)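 Male DOCA (metacorticoid) hypertensive rats, conscious, with an aortic catheter implanted under halothane anaesthesia at least 48 h beforehand. Fasted 18 h, then dosed orally; saline vehicle 10 mL. Blood pressure recorded via pressure transducer with minimal restraint; a tachograph triggered by the pulse gave heart rate. Percent change from pre-dose control read at 1, 2, 3, 5 and 22 h.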

[2] = tested on: Rattus norvegicus; test: Percent change of mean arterial blood pressure in conscious DOCA Hypertensive rat at 22 hour, after administration of dose 10 mL (mg/kg po); type: functional; procedure, shortened: as §1
[3] = tested on: Rattus norvegicus; test: Percent change of mean arterial blood pressure in conscious DOCA Hypertensive rat at 3 hour, after administration of dose 10 mL (mg/kg po); type: functional; procedure, shortened: as §1
[4] = tested on: Rattus norvegicus; test: Percent change of mean arterial blood pressure in conscious DOCA Hypertensive rat at 5 hour, after administration of dose 10 mL (mg/kg po); type: functional; procedure, shortened: as §1
[5] = tested on: Rattus norvegicus; test: Percent change of heart rate in conscious DOCA Hypertensive rat at 1 hour after administration of dose of 10 mL (mg/kg po); type: functional; procedure, shortened: as §1
[6] = tested on: Rattus norvegicus; test: Percent change of heart rate in conscious DOCA Hypertensive rat at 22 hour after administration of dose of 10 mL (mg/kg po); type: functional; procedure, shortened: as §1
[7] = tested on: Rattus norvegicus; test: Percent change of heart rate in conscious DOCA Hypertensive rat at 3 hour after administration of dose of 10 mL (mg/kg po); type: functional; procedure, shortened: as §1
[8] = tested on: Rattus norvegicus; test: Percent change of heart rate in conscious DOCA Hypertensive rat at 5 hour after administration of dose of 10 mL (mg/kg po); type: functional; procedure, shortened: as §1
[9] = tested on: Rattus norvegicus; test: Percent change of mean arterial blood pressure in conscious DOCA Hypertensive rat at 1 hour, after administration of dose 10 mL (mg/kg po); type: functional; procedure, shortened: as §1
[10] = tested on: Rattus norvegicus; test: Percent change of heart rate in conscious DOCA Hypertensive rat at 2 hour after administration of dose of 10 mL (mg/kg po); type: functional; procedure, shortened: as §1
[11] = biological target: Adrenergic receptor alpha; test: In vitro postsynaptic antagonist activity against Alpha adrenergic receptor in rat anococcygeus muscle; type: functional, tissue-based
Procedure, shortened: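 Rat anococcygeus muscle; cumulative noradrenaline concentration-response curves obtained as control and again with increasing concentrations of test agent present; postsynaptic α-antagonism expressed as pA2. Mean of three experiments ± SEM.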

[12] = biological target: Adrenergic receptor alpha; test: In vitro presynaptic antagonist activity against Alpha adrenergic receptor in rat vas deferens; type: functional, tissue-based
Procedure, shortened: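 Rat vas deferens under 0.1 Hz stimulation; cumulative clonidine concentration-response curves run with increasing concentrations of test agent to gauge presynaptic α-antagonism; pA2 reported. Mean of three experiments ± SEM.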

[13] = tested on: Rattus norvegicus; test: In vivo threshold intravenous dose required to cause reversal of clonidine on blood pressure in pithed rat; type: functional
Procedure, shortened: (§2)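 Pithed rats given clonidine 30 μg/kg iv, which acts presynaptically (hypogastric nerve response) and postsynaptically (pressor response). Test agents were then injected iv to find the threshold dose reversing each clonidine action. Five rats per drug.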

[14] = tested on: Rattus norvegicus; test: In vivo threshold intravenous dose required to cause reversal of clonidine on hypogastric nerves in pithed rat; type: functional, Hypogastric nerve; procedure, shortened: as §2

pA2 [11]	pA2 [12]	SMILES	Change [1] [%]	Change [2] [%]	Change [3] [%]	Change [4] [%]	Change [5] [%]	Change [6] [%]	Change [7] [%]	Change [8] [%]	Change [9] [%]	Change [10] [%]	Dose [13] [mg/kg]	Dose [14] [mg/kg]
		Nc1nnc2c3ccccc3cnn12	-19	-3	-20	-23	8	7	6	2	-14	7		
		NNc1nncc2ccccc12 [HYDRALAZINE]	-45	-15	-44	-39	-5	8	2	11	-47	-1		
5.2	6.6	CCCC/N=C(\N)Nc1nncc2ccccc12	-10	8	-12	-9	14	11	21	18	-10	19	1	1
< 5.5	6.3	CCCC/N=C(/N)Nc1nc2ccccc2nc1C	-5	20	0	5	3	2	-5	-4	-3	-2	>1	>1
4.9	5.7	N=C(N)Nc1nncc2ccccc12	-20	4	-24	-20	2	3	7	1	-22	-14	1	3
		CNc1nnc2c3ccccc3cnn12	-13	4	-12	-5	-23	-10	-25	-25	-12	-25		
		Cc1ccc(N(CC2=NCCN2)c2cccc(O)c2)cc1 [PHENTOLAMINE]	-34	6	-33	-22	21	7	18	11	-41	22	0.03	0.03

SMILES	pA2 [11]	pA2 [12]	Change [1] [%]	Change [2] [%]	Change [3] [%]	Change [4] [%]	Change [5] [%]	Change [6] [%]	Change [7] [%]	Change [8] [%]	Change [9] [%]	Change [10] [%]	Dose [13] [mg/kg]	Dose [14] [mg/kg]
c1ccc2c(NC3=NCCN3)nncc2c1	4.8	6											0.3	3
